Measurements: ChEMBL document CHEMBL1155735, “Isolation and bioactivities of constitutents of the roots of Garcinia atroviridis” (J Nat Prod, 2001)
Converted amounts (≈) assume the structure as drawn. The source made the active and inactive calls. The rule behind the calls is not given here.

Experiments:
[1] = test system: HeLa; test: Cytotoxicity against human HeLa cells after 72 hrs by MTT assay; format: functional, cell-based
How it was run: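 Human cervical carcinoma HeLa cells were exposed for 72 h and viability read by MTT. IC50 values were reported in µg/mL, with doxorubicin and colchicine run as reference standards. Method followed an earlier report.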

[2] = test system: Escherichia coli; test: Antibacterial activity against Escherichia coli at 10 ug/disk by disk diffusion method; format: functional
How it was run: (§1)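 Disk diffusion, with test compound applied at 10 µg per disk. Streptomycin sulfate served as the reference antibacterial. Procedure followed an earlier report.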

[3] = test system: Aspergillus ochraceus; test: Antifungal activity against Aspergillus ochraceus at 10 ug/disk by disk diffusion method; format: functional, organism-based
[4] = test system: Staphylococcus aureus; test: Antibacterial activity against Staphylococcus aureus at 10 ug/disk by disk diffusion method; format: functional; settings: read-out: DIZ; how it was run: as §1
[5] = test system: Candida albicans; test: […] activity against Candida albicans at 10 ug/disk by disk diffusion method; format: functional, organism-based
[6] = test system: Bacillus cereus; test: Antibacterial activity against Bacillus cereus at 10 ug/disk by disk diffusion method; format: functional; settings: read-out: DIZ; how it was run: as §1

Row | SMILES | IC50 [1] [µg/mL] | diameter of the inhibition zone (DIZ) [2] | Activity [3] | zone of inhibition at 10 µg/disc [4] [mm] | Activity [5] | zone of inhibition at 10 µg/disc [6] [mm] | zone of inhibition at 10 µg/disc ([2]; read-out: DIZ) [mm]
1 | COC(=O)c1c(O)cc(O)cc1OC1=C(OC)C(=O)C(CC=C(C)C)=C(CC=C(C)C)C1=O [ATROVIRINONE] | 15 (≈ 32.9 µM) | inactive | inactive | 6.5 | inactive | 6.5 | 
2 | COc1c(O)c(CC=C(C)C)c(CC=C(C)C)c2c1Oc1cc(O)cc(O)c1C(=O)O2 [ATROVIRISIDONE] | > 30 | inactive | inactive | 8 | inactive | 7.5 | 
3 | COc1cc2c(c(OC)c1OC)-c1ccc(OC)c(=O)cc1[C@@H](NC(C)=O)CC2 [COLCHICINE] | 21 (≈ 52.6 µM) |  |  |  |  |  | 
4 | COc1cccc2c1C(=O)c1c(O)c3c(c(O)c1C2=O)C[C@@](O)(C(=O)CO)C[C@@H]3O[C@H]1C[C@H](N)[C@H](O)[C@H](C)O1 [DOXORUBICIN] | 11 (≈ 20.2 µM) |  |  |  |  |  | 
5 | CN[C@@H]1[C@H](O[C@H]2[C@H](O[C@H]3[C@H](O)[C@@H](O)[C@H](N=C(N)N)[C@@H](O)[C@@H]3N=C(N)N)O[C@@H](C)[C@]2(O)C=O)O[C@@H](CO)[C@H](O)[C@H]1O [STREPTOMYCIN] |  |  |  | 13.5 |  | 21 | 12.5
